Results: ChEMBL document CHEMBL1134850, “Biphenyl derivatives as novel dual NK(1)/NK(2)-receptor antagonists” (Bioorg Med Chem Lett, 2002)
pIC50: −log10 of the molar value.

Columns and labels:
Substance-K receptor [1] = molecular target: T1, Substance-K receptor (Homo sapiens, UniProt P21452); test: Binding affinity was determined by measuring the inhibition of 125 I-NKA binding to transfected CHO cells expressing human recombinant Tachykinin receptor 2; format: cell-based
T1 sequence (P21452 whole entry): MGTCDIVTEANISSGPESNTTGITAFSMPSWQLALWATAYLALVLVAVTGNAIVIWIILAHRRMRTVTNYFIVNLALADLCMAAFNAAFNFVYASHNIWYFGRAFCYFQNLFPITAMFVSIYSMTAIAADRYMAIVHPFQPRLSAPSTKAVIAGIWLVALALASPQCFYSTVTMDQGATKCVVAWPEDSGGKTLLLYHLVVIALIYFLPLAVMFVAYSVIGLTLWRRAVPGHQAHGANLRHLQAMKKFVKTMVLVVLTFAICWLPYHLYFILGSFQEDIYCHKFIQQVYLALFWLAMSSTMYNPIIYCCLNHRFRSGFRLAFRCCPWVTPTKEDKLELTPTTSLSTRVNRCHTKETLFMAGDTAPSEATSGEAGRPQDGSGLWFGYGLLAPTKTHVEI
Outline: (§1)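 Whole hNK2-transfected CHO cells (3 × 10⁵ per well) incubated 20 min at room temperature in 20 mM HEPES pH 7.4 with 2 mM MnSO₄ and 6 mM MgCl₂, 0.05 nM ¹²⁵I-NKA and varying test concentrations. Nonspecific binding defined with 50 nM NKA. Free ligand removed by rapid filtration, four ice-cold Tricine washes, filter-bound radioactivity by scintillation counting; triplicate samples.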

Substance-K receptor [2] = molecular target: T1, Substance-K receptor; test: Binding affinity by measuring the inhibition of 125 I-NKA binding to transfected CHO cells expressing human recombinant Tachykinin receptor 2; format: cell-based; outline: as §1

Compound	pIC50 (Substance-K receptor [1])	pIC50 (Substance-K receptor [2])
CN(C(=O)c1cc(C(F)(F)F)cc(C(F)(F)F)c1)c1cc(C(=O)N[C@@H]2CCCCNC2=O)ccc1-c1ccc(F)cc1	–	7.55
CN(C(=O)c1cc(C(F)(F)F)cc(C(F)(F)F)c1)c1cc(C(=O)NC2CCCCC2)ccc1-c1ccc(F)cc1	–	6.77
CN(C(=O)c1cc(C(F)(F)F)cc(C(F)(F)F)c1)c1cc(C(=O)NC2CCCCNC2=O)ccc1-c1ccccc1 (centres undefined)	–	6.25
Cc1ccc(-c2ccc(C(=O)N[C@@H]3CCCCNC3=O)cc2N(C)C(=O)c2cc(C(F)(F)F)cc(C(F)(F)F)c2)cc1	–	6.74
CN(C(=O)c1cc(C(F)(F)F)cc(C(F)(F)F)c1)c1cc(C(=O)N[C@@H]2CCCCNC2=O)ccc1-c1ccc(Cl)c(Cl)c1	–	7.37
COc1cc(C(=O)N(C)c2cc(C(=O)N[C@@H]3CCCCNC3=O)ccc2-c2ccc(Cl)cc2)cc(OC)c1OC	6.79	–
COc1cc(C(=O)Nc2cc(C(=O)NC3CCCCNC3=O)ccc2-c2ccc(Cl)cc2)cc(OC)c1OC (centres undefined)	< 6.00	–
COc1cc(C(=O)Nc2cc(C(=O)NC3CCCCC3)ccc2-c2ccc(Cl)cc2)cc(OC)c1OC	7.52	–
CN(C(=O)c1ccccc1)c1cc(C(=O)NC2CCCCC2)ccc1-c1ccc(F)cc1	–	< 6.00

Second part, the compound after the results:

pIC50 (Substance-K receptor [1])	pIC50 (Substance-K receptor [2])	Compound
6.30	–	CN(C)C(=O)c1ccc(-c2ccc(Cl)cc2)c(N(C)C(=O)c2cc(C(F)(F)F)cc(C(F)(F)F)c2)c1
–	7.15	CN(C(=O)c1cc(C(F)(F)F)cc(C(F)(F)F)c1)c1cc(C(=O)N[C@@H]2CCCCNC2=O)ccc1-c1ccc(Cl)cc1
6.97	–	CN(C)CCCNC(=O)c1ccc(-c2ccc(Cl)cc2)c(N(C)C(=O)c2cc(C(F)(F)F)cc(C(F)(F)F)c2)c1
< 6.00	–	CN(O)C(=O)c1ccc(-c2ccc(Cl)cc2)c(N(C)C(=O)c2cc(C(F)(F)F)cc(C(F)(F)F)c2)c1
7.29	–	CN(C(=O)c1cc(C(F)(F)F)cc(C(F)(F)F)c1)c1cc(C(=O)NC2CCCCC2)ccc1-c1ccc(Cl)cc1
